# In ChEMBL document CHEMBL3425427, “Pyrido[4,3-e][1,2,4]triazolo[4,3-a]pyrazines as Selective, Brain Penetrant Phosphodiesterase 2 (PDE2) Inhibitors” (ACS Med Chem Lett, 2015):
# Activity calls are given as the source filed them. The rule behind the calls is not given here.
# Experiments:
# [1] = Drug metabolism in rat liver microsomes at 1 uM incubated for 15 mins at 37 degC; assay type: ADME; conditions: read-out: Drug metabolism
# Summary of the method: (§1)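 Compound at 1 μM incubated 15 min at 37 °C with human or rat liver microsomes; read-out is percent metabolized.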
# [2] = Drug metabolism in human liver microsomes at 1 uM incubated for 15 mins at 37 degC; assay type: ADME; conditions: read-out: Drug metabolism; summary of the method: as §1
# [3] = target: T1, cAMP and cAMP-inhibited cGMP 3',5'-cyclic phosphodiesterase 10A (Rattus norvegicus, UniProt Q9QYJ6); test: Inhibition of 6-His-tagged rat recombinant PDE10A expressed in Sf9 cells using [3H]cAMP incubated for 60 mins by scintillation proximity assay
# T1 sequence (Q9QYJ6 whole entry): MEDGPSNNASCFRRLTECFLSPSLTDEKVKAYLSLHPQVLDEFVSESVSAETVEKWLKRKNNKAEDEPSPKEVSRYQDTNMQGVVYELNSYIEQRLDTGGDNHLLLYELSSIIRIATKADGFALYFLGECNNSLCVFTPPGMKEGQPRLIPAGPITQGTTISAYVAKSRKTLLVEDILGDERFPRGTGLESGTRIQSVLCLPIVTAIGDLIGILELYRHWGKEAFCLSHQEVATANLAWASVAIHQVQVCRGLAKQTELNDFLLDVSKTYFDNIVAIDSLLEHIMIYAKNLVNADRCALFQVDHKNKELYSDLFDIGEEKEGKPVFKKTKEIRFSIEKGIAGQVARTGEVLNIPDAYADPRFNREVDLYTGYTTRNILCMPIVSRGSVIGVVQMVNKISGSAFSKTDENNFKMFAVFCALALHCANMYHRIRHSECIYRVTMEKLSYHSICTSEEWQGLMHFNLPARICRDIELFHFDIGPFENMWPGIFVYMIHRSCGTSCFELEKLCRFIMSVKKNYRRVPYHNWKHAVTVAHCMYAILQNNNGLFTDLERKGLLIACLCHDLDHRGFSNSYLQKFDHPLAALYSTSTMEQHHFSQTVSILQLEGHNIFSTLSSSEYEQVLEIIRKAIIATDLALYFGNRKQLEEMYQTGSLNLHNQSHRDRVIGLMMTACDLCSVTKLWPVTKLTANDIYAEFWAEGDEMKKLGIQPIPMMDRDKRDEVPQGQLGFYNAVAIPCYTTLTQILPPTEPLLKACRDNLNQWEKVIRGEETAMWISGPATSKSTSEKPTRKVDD
# [4] = Dissociation constant, pKa of the compound; assay type: physicochemical
# Rattus norvegicus [5] = test: In vivo PDE2 occupancy in Wistar rat assessed as inhibition of specific binding of [3H]-4-((1-(5-butoxypyridin-3-yl)-4-methyl-[1,2,4]triazolo[4,3-a]quinoxalin-8-yl)methyl)morpholine radiotracer up to 10 mg/kg, po and pre-treated with 2.5 mg/kg, sc PDE10 inhibitor MP10; assay type: functional, organism-based
# [6] = Drug level in Sprague-Dawley rat brain homogenates at 10 mg/kg, sc after 1 hr; assay type: ADME, organism-based; design: dose 10 mg/kg, route subcutaneous; conditions: read-out: Drug uptake
# Summary of the method: (§2)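 Fed male Sprague-Dawley rats, n = 2 per time point, given 10 mg/kg s.c. in 20% HPβCD at pH 3.5−4. Brain and plasma levels taken 1 h after dosing; brain-to-plasma ratio computed from these.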
# [7] = Unbound fraction in Sprague-Dawley rat brain homogenates at 10 mg/kg, sc after 5 hrs at 37 degC by rapid equilibrium dialysis; assay type: ADME, organism-based; design: dose 10 mg/kg, route subcutaneous; conditions: brain homogenate
# Summary of the method: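 Unbound fraction measured in rat brain homogenate by rapid equilibrium dialysis, 5 h incubation at 37 °C.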
# Rattus norvegicus [8] = test: In vivo PDE2 occupancy in Wistar rat assessed as inhibition of specific binding of [3H]-4-((1-(5-butoxypyridin-3-yl)-4-methyl-[1,2,4]triazolo[4,3-a]quinoxalin-8-yl)methyl)morpholine radiotracer and pre-treated with 2.5 mg/kg, sc PDE10 inhibitor MP10; assay type: functional; conditions: route subcutaneous
# [9] = Ratio of drug level in brain to plasma of Sprague-Dawley rat at 10 mg/kg, sc after 1 hr; assay type: ADME, organism-based; design: dose 10 mg/kg, route subcutaneous; conditions: read-out: BPR; summary of the method: as §2
# Rattus norvegicus [10] = test: In vivo PDE2 occupancy in Wistar rat assessed as inhibition of specific binding of [3H]-4-((1-(5-butoxypyridin-3-yl)-4-methyl-[1,2,4]triazolo[4,3-a]quinoxalin-8-yl)methyl)morpholine radiotracer at 10 mg/kg, sc and pre-treated with 2.5 mg/kg, sc PDE10 inhibitor MP10; assay type: functional
SMILES,"metabolised at 0.25 h, 1 µM [1] [%]","metabolised at 0.25 h, 1 µM [2] [%]",IC50 [3] [µM],pKa [4],Activity (Rattus norvegicus [5]),concentration at 1 h [6] [ng/g],fraction unbound at 5 h [7],ED50 (Rattus norvegicus [8]) [mg/kg],Kp at 1 h [9],Occ (Rattus norvegicus [10]) [%]
Cc1nc2ccncc2n2c(-c3cc(N4CCOCC4)ccc3Cl)nnc12,53,14,> 10,–,–,–,–,–,–,–
Cc1nc2cccnc2n2c(-c3ccccc3Cl)nnc12,–,–,–,1,–,–,–,–,–,–
Cc1nc2ccncc2n2c(-c3cc(COCC(F)(F)F)ccc3Cl)nnc12,77,12,–,–,inactive,370,0.1,3.6,1.1,–
CCCCOc1cncc(-c2nnc3c(C)nc4ccncc4n23)c1,46,6,–,–,–,789,> 0.3,–,0.61,23
Cc1nc2ccncc2n2c(-c3cc(COC(C)C)ccc3Cl)nnc12,98,57,6.03,–,–,–,–,–,–,–
